# From ChEMBL document CHEMBL1155010, “Synthesis and biological evaluation of substituted [18F]imidazo[1,2-a]pyridines and [18F]pyrazolo[1,5-a]pyrimidines for the study of the peripheral benzodiazepine receptor using positron emission tomography” (J Med Chem, 2008)
# pKi: −log10 of the molar value.
# What was measured:
# Kidney [1] = assay: Biodistribution in Sprague-Dawley rat kidney assessed per gram of tissue at 1 MBq, iv after 0.25 hrs; type: ADME, organism-based; conditions: in vivo
# Summary of the method: (§1)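 Male SD rats aged 8-10 weeks got 1 MBq [18F]tracer by tail vein in 0.1 mL. Groups of n = 4 were killed (CO2, then cervical fracture) at 0.25, 0.5, 1 and 4 h. Organs were weighed and gamma counted against a diluted standard of the injectate. Results are %ID per gram wet tissue, mean with standard deviation.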
# Kidney [2] = assay: Biodistribution in Sprague-Dawley rat kidney assessed per gram of tissue at 1 MBq, iv after 0.5 hrs; type: ADME, organism-based; conditions: in vivo; summary of the method: as §1
# Kidney [3] = assay: Biodistribution in Sprague-Dawley rat kidney assessed per gram of tissue at 1 MBq, iv after 1 hr; type: ADME, organism-based; conditions: in vivo; summary of the method: as §1
# Kidney [4] = assay: Biodistribution in Sprague-Dawley rat kidney assessed per gram of tissue at 1 MBq, iv after 4 hrs; type: ADME, organism-based; conditions: in vivo; summary of the method: as §1
# Heart [5] = assay: Biodistribution in Sprague-Dawley rat heart assessed per gram of tissue at 1 MBq, iv after 0.25 hrs; type: ADME, organism-based; conditions: in vivo; summary of the method: as §1
# Heart [6] = assay: Biodistribution in Sprague-Dawley rat heart assessed per gram of tissue at 1 MBq, iv after 0.5 hrs; type: ADME, organism-based; conditions: in vivo; summary of the method: as §1
# Heart [7] = assay: Biodistribution in Sprague-Dawley rat heart assessed per gram of tissue at 1 MBq, iv after 1 hr; type: ADME, organism-based; conditions: in vivo; summary of the method: as §1
# Heart [8] = assay: Biodistribution in Sprague-Dawley rat heart assessed per gram of tissue at 1 MBq, iv after 4 hrs; type: ADME, organism-based; conditions: in vivo; summary of the method: as §1
# Lung [9] = assay: Biodistribution in Sprague-Dawley rat lungs assessed per gram of tissue at 1 MBq, iv after 0.25 hrs; type: ADME, organism-based; conditions: in vivo; summary of the method: as §1
# Lung [10] = assay: Biodistribution in Sprague-Dawley rat lungs assessed per gram of tissue at 1 MBq, iv after 0.5 hrs; type: ADME, organism-based; conditions: in vivo; summary of the method: as §1
# Lung [11] = assay: Biodistribution in Sprague-Dawley rat lungs assessed per gram of tissue at 1 MBq, iv after 1 hr; type: ADME, organism-based; conditions: in vivo; summary of the method: as §1
# Lung [12] = assay: Biodistribution in Sprague-Dawley rat lungs assessed per gram of tissue at 1 MBq, iv after 4 hrs; type: ADME, organism-based; conditions: in vivo; summary of the method: as §1
# Spleen [13] = assay: Biodistribution in Sprague-Dawley rat spleen assessed per gram of tissue at 1 MBq, iv after 0.25 hrs; type: ADME, organism-based; conditions: in vivo; summary of the method: as §1
# Spleen [14] = assay: Biodistribution in Sprague-Dawley rat spleen assessed per gram of tissue at 1 MBq, iv after 0.5 hrs; type: ADME, organism-based; conditions: in vivo; summary of the method: as §1
# Spleen [15] = assay: Biodistribution in Sprague-Dawley rat spleen assessed per gram of tissue at 1 MBq, iv after 1 hr; type: ADME, organism-based; conditions: in vivo; summary of the method: as §1
# Spleen [16] = assay: Biodistribution in Sprague-Dawley rat spleen assessed per gram of tissue at 1 MBq, iv after 4 hrs; type: ADME, organism-based; conditions: in vivo; summary of the method: as §1
# Liver [17] = assay: Biodistribution in Sprague-Dawley rat liver assessed per gram of tissue at 1 MBq, iv after 0.25 hrs; type: ADME, organism-based; conditions: in vivo; summary of the method: as §1
# Liver [18] = assay: Biodistribution in Sprague-Dawley rat liver assessed per gram of tissue at 1 MBq, iv after 0.5 hrs; type: ADME, organism-based; conditions: in vivo; summary of the method: as §1
# Liver [19] = assay: Biodistribution in Sprague-Dawley rat liver assessed per gram of tissue at 1 MBq, iv after 1 hr; type: ADME, organism-based; conditions: in vivo; summary of the method: as §1
# Liver [20] = assay: Biodistribution in Sprague-Dawley rat liver assessed per gram of tissue at 1 MBq, iv after 4 hrs; type: ADME, organism-based; conditions: in vivo; summary of the method: as §1
# Adrenal [21] = assay: Biodistribution in Sprague-Dawley rat adrenals assessed per gram of tissue at 1 MBq, iv after 0.25 hrs; type: ADME, organism-based, Adrenal tissue; conditions: in vivo; summary of the method: as §1
# Adrenal [22] = assay: Biodistribution in Sprague-Dawley rat adrenals assessed per gram of tissue at 1 MBq, iv after 0.5 hrs; type: ADME, organism-based, Adrenal tissue; conditions: in vivo; summary of the method: as §1
# Adrenal [23] = assay: Biodistribution in Sprague-Dawley rat adrenals assessed per gram of tissue at 1 MBq, iv after 1 hr; type: ADME, organism-based, Adrenal tissue; conditions: in vivo; summary of the method: as §1
# Adrenal [24] = assay: Biodistribution in Sprague-Dawley rat adrenals assessed per gram of tissue at 1 MBq, iv after 4 hrs; type: ADME, organism-based, Adrenal tissue; conditions: in vivo; summary of the method: as §1
# [25] = Biodistribution in Sprague-Dawley rat testis assessed per gram of tissue at 1 MBq, iv after 0.25 hrs; type: ADME, organism-based; conditions: in vivo; summary of the method: as §1
# [26] = Biodistribution in Sprague-Dawley rat testis assessed per gram of tissue at 1 MBq, iv after 0.5 hrs; type: ADME, organism-based; conditions: in vivo; summary of the method: as §1
# [27] = Biodistribution in Sprague-Dawley rat testis assessed per gram of tissue at 1 MBq, iv after 1 hr; type: ADME, organism-based; conditions: in vivo; summary of the method: as §1
# [28] = Biodistribution in Sprague-Dawley rat testis assessed per gram of tissue at 1 MBq, iv after 4 hrs; type: ADME, organism-based; conditions: in vivo; summary of the method: as §1
# Blood [29] = assay: Biodistribution in Sprague-Dawley rat blood at 1 MBq, iv after 1 hr; type: ADME, organism-based; conditions: in vivo
# Summary of the method: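 Male SD rats, 8-10 weeks old, given 1 MBq [18F]radiotracer by tail-vein injection in 0.1 mL. Groups of 4 killed (CO2, then cervical fracture) at 0.25, 0.5, 1 and 4 h post-injection. Tissues weighed and gamma-counted against a diluted standard of the injected solution. Activity expressed as %ID per gram wet tissue.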
# Blood [30] = assay: Biodistribution in Sprague-Dawley rat blood at 1 MBq, iv after 0.25 hrs; type: ADME, organism-based; conditions: in vivo; summary of the method: as §1
# Blood [31] = assay: Biodistribution in Sprague-Dawley rat blood at 1 MBq, iv after 4 hrs; type: ADME, organism-based; conditions: in vivo; summary of the method: as §1
# Femur [32] = assay: Biodistribution in Sprague-Dawley rat femur at 1 MBq, iv after 0.25 hrs; type: ADME, organism-based; conditions: in vivo; summary of the method: as §1
# Femur [33] = assay: Biodistribution in Sprague-Dawley rat femur at 1 MBq, iv after 4 hrs; type: ADME, organism-based; conditions: in vivo; summary of the method: as §1
# [34] = Metabolic stability in Sprague-Dawley rat plasma assessed as drug remaining at 30 MBq after 0.25 hrs by Radio-HPLC analysis; type: ADME, cell-free; conditions: read-out: Stability
# Summary of the method: (§2)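 Rats received 30 MBq tracer and were sampled at 0.25, 0.5, 1 and 4 h. Plasma was diluted with water containing unlabeled carrier and KF and injected directly. Frontal cortex or olfactory bulb was sonicated in acetonitrile/water 1:1 with carrier and KF, centrifuged, and the supernatant diluted. Radio-HPLC used a precolumn switched to C18 with a CH3CN/0.05 M sodium acetate pH 5.5 gradient. Result is % parent remaining.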
# [35] = Metabolic stability in Sprague-Dawley rat frontal cortex assessed as drug remaining at 30 MBq after 0.25 hrs by Radio-HPLC analysis; type: ADME, tissue-based; conditions: read-out: Stability; summary of the method: as §2
# [36] = Metabolic stability in Sprague-Dawley rat frontal cortex assessed as drug remaining at 30 MBq after 4 hrs by Radio-HPLC analysis; type: ADME, tissue-based; conditions: read-out: Stability; summary of the method: as §2
# [37] = Lipophilicity, log p at pH 7.5; type: physicochemical; conditions: buffer
# Summary of the method: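 RP-HPLC on a C18 column with methanol/0.1 M phosphate buffer pH 7.5 (60/40) at 1 mL/min. Samples were dissolved in methanol. log P7.5 was estimated by comparing retention time with that of reference compounds of known log P.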
# [38] = Displacement of [3H]flumazenil from central benzodiazepine receptor in rat brain cortex membrane; type: cell membranes
# Summary of the method: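 Rat brain cortex membranes (100-150 µg protein) were incubated in triplicate at 25 °C for 45 min with [3H]flumazenil (2 nM) and 7 ligand concentrations (10^-10 to 10^-5 M). Nonspecific binding was set with flumazenil 20 µM. Assays were filtered, washed with ice-cold Tris/HCl pH 7.4 and counted. Ki was derived from IC50 by Cheng-Prusoff.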
# [39] = Ratio of drug level in olfactory bulb to blood in Sprague-Dawley rat at 1 MBq, iv; type: ADME
# Summary of the method: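 Same rat biodistribution as above: 1 MBq iv by tail vein, n = 4 per time point, 0.25-4 h, gamma counting as %ID/g. Ratio is the olfactory bulb radioactivity concentration divided by the blood concentration at each time.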
# [40] = Metabolic stability in Sprague-Dawley rat plasma assessed as drug remaining at 30 MBq after 4 hrs by Radio-HPLC analysis; type: ADME, cell-free; conditions: read-out: Stability; summary of the method: as §2
# [41] = Metabolic stability in Sprague-Dawley rat olfactory bulb assessed as drug remaining at 30 MBq after 0.25 hrs by Radio-HPLC analysis; type: ADME, tissue-based; conditions: read-out: Stability; summary of the method: as §2
# [42] = Metabolic stability in Sprague-Dawley rat olfactory bulb assessed as drug remaining at 30 MBq after 4 hrs by Radio-HPLC analysis; type: ADME, tissue-based; conditions: read-out: Stability; summary of the method: as §2
SMILES,Drug uptake (Kidney [1]) [%ID],Drug uptake (Kidney [2]) [%ID],Drug uptake (Kidney [3]) [%ID],Drug uptake (Kidney [4]) [%ID],Drug uptake (Heart [5]) [%ID],Drug uptake (Heart [6]) [%ID],Drug uptake (Heart [7]) [%ID],Drug uptake (Heart [8]) [%ID],Drug uptake (Lung [9]) [%ID],Drug uptake (Lung [10]) [%ID],Drug uptake (Lung [11]) [%ID],Drug uptake (Lung [12]) [%ID],Drug uptake (Spleen [13]) [%ID],Drug uptake (Spleen [14]) [%ID],Drug uptake (Spleen [15]) [%ID],Drug uptake (Spleen [16]) [%ID],Drug uptake (Liver [17]) [%ID],Drug uptake (Liver [18]) [%ID],Drug uptake (Liver [19]) [%ID],Drug uptake (Liver [20]) [%ID],further results
CCN(CC)C(=O)Cc1c(-c2ccc(OCCC[18F])cc2)nn2c(C)cc(C)nc12,5.5,4.9,4.7,3.2,9,9,8.7,5.8,20,12.4,7.1,3.3,5.5,5.5,5.1,3.6,1.08,0.98,0.69,0.38,Drug uptake (Adrenal [21]): 8 %ID; Drug uptake (Adrenal [22]): 7.9 %ID; Drug uptake (Adrenal [23]): 11 %ID; Drug uptake (Adrenal [24]): 12.2 %ID; Drug uptake [25]: 0.27 %ID; Drug uptake [26]: 0.28 %ID; Drug uptake [27]: 0.32 %ID; Drug uptake [28]: 0.43 %ID; Drug uptake (Blood [29]): 0.1 % ID/g; Drug uptake (Blood [30]): 0.3 % ID/g; Drug uptake (Blood [31]): 0.1 % ID/g; Drug uptake (Femur [32]): 0.6 % ID/g; Drug uptake (Femur [33]): 2.2 % ID/g; remaining at 0.25 h [34]: 10%; remaining at 0.25 h [35]: 55%; remaining at 4 h [36]: 30%
CCN(CC)C(=O)Cc1c(-c2ccc(OCCCF)cc2)nn2c(C)cc(C)nc12,–,–,–,–,–,–,–,–,–,–,–,–,–,–,–,–,–,–,–,–,logD [37]: 3.2; pKi [38]: < 5.30
CCN(CC)C(=O)Cc1c(-c2ccc(OCC[18F])cc2)nc2ccc(Cl)cn12,3.3,3.2,2.7,1.3,4.3,4.4,4.6,2.8,14.3,12.1,11.6,8.1,4.5,3.9,3.4,1.9,0.63,0.52,0.35,0.29,Drug uptake (Adrenal [21]): 6.7 %ID; Drug uptake (Adrenal [22]): 7.9 %ID; Drug uptake (Adrenal [23]): 7.3 %ID; Drug uptake (Adrenal [24]): 7.1 %ID; Drug uptake [25]: 0.17 %ID; Drug uptake [26]: 0.23 %ID; Drug uptake [27]: 0.31 %ID; Drug uptake [28]: 0.42 %ID; Kp [39]: 2; Drug uptake (Femur [32]): 0.4 % ID/g; Drug uptake (Femur [33]): 0.7 % ID/g; remaining at 4 h [40]: < 1%; remaining at 0.25 h [35]: 55%; remaining at 4 h [36]: 10%; remaining at 0.25 h [41]: 80%; remaining at 4 h [42]: 40%
CCN(CC)C(=O)Cc1c(-c2ccc(OCCF)cc2)nn2c(C)cc(C)nc12 [DPA-714],–,–,–,–,–,–,–,–,–,–,–,–,–,–,–,–,–,–,–,–,logD [37]: 2.5; pKi [38]: < 5.30
